Calls of active or inactive are those of the source. The rule behind the calls is not given here.
Assays:
[1] = test system: Pseudomonas aeruginosa; assay: Bactericidal activity against Pseudomonas aeruginosa PaM02 at 128 ug/ml after 24 hrs by time kill analysis (reference value: 2.322 log10 CFU/ml); format: functional
[2] = test system: Pseudomonas aeruginosa; assay: Bactericidal activity against Pseudomonas aeruginosa PaM02 at 128 ug/ml after 16 hrs by time kill analysis (reference value: 2.322 log10 CFU/ml); format: functional
[3] = test system: Pseudomonas aeruginosa; assay: Bactericidal activity against Pseudomonas aeruginosa PaM02 at 128 ug/ml after 8 hrs by time kill analysis (reference value: 2.322 log10 CFU/ml); format: functional
[4] = test system: Pseudomonas aeruginosa; assay: Bactericidal activity against Pseudomonas aeruginosa PaM02 at 128 ug/ml after 4 hrs by time kill analysis (reference value: 2.322 log10 CFU/ml); format: functional
[5] = test system: Pseudomonas aeruginosa; assay: Antimicrobial activity against Pseudomonas aeruginosa PaM02 assessed as growth inhibition at 0.315 umol/ml by microtitre plate reader analysis; format: functional
How it was run: (§1)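 Clinical mucoid strain grown overnight in LB broth at 37 °C and diluted with saline to OD600 around 1, then 100-fold. Compound in LB was added to an equal volume of cells, giving a final 5.0 × 10^5 CFU/ml and 128 µg/ml compound. Negative control was LB plus the matching DMSO level, with sterility and no-compound wells. Growth was read as turbidity at 600 nm; tobramycin served as positive control.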

[6] = test system: Pseudomonas aeruginosa; assay: Antimicrobial activity against Pseudomonas aeruginosa PaM02 at > 128 ug/ml by microtitre plate reader analysis; format: functional, organism-based; how it was run: as §1
[7] = test system: Pseudomonas aeruginosa; assay: Antimicrobial activity against Pseudomonas aeruginosa PaM02 biofilm at 128 ug/ml after 24 hrs by crystal violet staining-based ELISA reader analysis; format: functional; conditions: PaM02, 24 h
How it was run: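 Preformed biofilm was grown from 100 µL of 1.0 × 10^7 CFU/ml inoculum for 24 h at 37 °C in polystyrene wells. Planktonic cells were removed and wells rinsed with PBS. Compound at 128 µg/ml final in LB was added for a further 24 h at 37 °C. Biofilm was stained with 1% crystal violet, destained with 95% ethanol and read at 570 nm. Reduction = [(Ac−At)/Ac] × 100 versus LB/DMSO controls.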

[8] = test system: Pseudomonas aeruginosa; assay: Antimicrobial activity against Pseudomonas aeruginosa PaM02 assessed as growth inhibition at 0.008 umol/ml by microtitre plate reader analysis; format: functional; how it was run: as §1
[9] = test system: Pseudomonas aeruginosa; assay: Inhibition of biofilm formation of Pseudomonas aeruginosa PaM02 at 128 ug/ml after 24 hrs by crystal violet staining-based ELISA reader analysis; format: functional; conditions: PaM02, 24 h
How it was run: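 Prevention assay: compound at 128 µg/ml final in LB was incubated in polystyrene wells overnight at 4 °C, aspirated, and wells washed with PBS. Wells were seeded with 100 µL of 1.0 × 10^7 CFU/ml inoculum and incubated 24 h at 37 °C. Biofilm was stained with 1% crystal violet, destained with 95% ethanol and read at 570 nm. Inhibition = [(Ac−At)/Ac] × 100 versus LB-preincubated controls.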

[10] = test system: Pseudomonas aeruginosa; assay: Antimicrobial activity against Pseudomonas aeruginosa PaM02 assessed as growth inhibition at 0.323 umol/ml by microtitre plate reader analysis; format: functional; how it was run: as §1
[11] = test system: Pseudomonas aeruginosa; assay: Antimicrobial activity against Pseudomonas aeruginosa PaM02 assessed as growth inhibition at 0.245 umol/ml by microtitre plate reader analysis; format: functional; how it was run: as §1

Molecule COc1cc(/C=C/c2ccc(O[C@@H]3O[C@H](CO)[C@@H](O)[C@H](O)[C@H]3O)cc2)oc(=O)c1 has an Activity [1] of 1.045 log10CFU/ml, an Activity [2] of 1.055 log10CFU/ml and an Activity [3] of 1.103 log10CFU/ml. The Activity [4] was 1.157 log10CFU/ml and the “growth inhibition (GI)” value [5] was 53%.

With COc1cc(=O)oc([C@H]2[C@H](c3ccc(O[C@@H]4O[C@H](CO)[C@@H](O)[C@H](O)[C@H]4O)cc3)[C@H](c3cc(OC)cc(=O)o3)[C@H]2c2ccc(O[C@@H]3O[C@H](CO)[C@@H](O)[C@H](O)[C@H]3O)cc2)c1 the Activity [6] was “inactive”.

For C=C(CO)[C@@H]1Oc2ccc(C(C)=O)cc2[C@@H]1O[C@@H]1O[C@H](CO)[C@@H](O)[C@H](O)[C@H]1O, the Activity [6] was “inactive” and the inhibition at 128 µg/mL [7] was 9%.

NC[C@H]1O[C@H](O[C@H]2[C@H](O)[C@@H](O[C@H]3O[C@H](CO)[C@@H](O)[C@H](N)[C@H]3O)[C@H](N)C[C@@H]2N)[C@H](N)C[C@@H]1O [TOBRAMYCIN] was tested, and the “growth inhibition (GI)” value [8] was 100%.

O=C(/C=C/c1ccc(O)c(O)c1)O[C@@H]1C[C@](O)(C(=O)O)C[C@@H](O)[C@H]1O [CHLOROGENIC ACID] was tested, and the inhibition at 128 µg/mL [9] was 45% and the Activity [6] was “inactive”.

In the case of COc1cc(/C=C/c2ccc(O[C@@H]3O[C@H](COC(=O)CC(C)(O)CC(=O)O)[C@@H](O)[C@H](O)[C@H]3O)cc2)oc(=O)c1 (some centres undefined), the Activity [6] is reported as “inactive”.

COc1cc2c(c(O[C@@H]3O[C@H](COC(=O)CC(=O)O)[C@@H](O)[C@H](O)[C@H]3O)c1)C(=O)OC2 was tested, and the Activity [6] was “inactive” and the inhibition at 128 µg/mL [7] was 27%.

O=C(/C=C/c1ccc(O)c(O)c1)O[C@@H]1C[C@](O)(C(=O)O)C[C@@H](OC(=O)/C=C/c2ccc(O)c(O)c2)[C@H]1O was tested, and the Activity [6] was “inactive”.

Molecule C=C(CO[C@@H]1O[C@H](CO)[C@@H](O)[C@H](O)[C@H]1O)[C@@H]1Oc2ccc(C(C)=O)cc2[C@@H]1O has an Activity [1] of 1.881 log10CFU/ml, an Activity [2] of 1.927 log10CFU/ml and an Activity [3] of 1.974 log10CFU/ml. The Activity [4] was 2.136 log10CFU/ml, the inhibition at 128 µg/mL [7] was 16% and the “growth inhibition (GI)” value [10] was 17%.

Molecule COc1cc([C@H]2Oc3c(OC)cc(CCCO)cc3[C@@H]2CO)ccc1O[C@@H]1O[C@H](CO)[C@@H](O)[C@H](O)[C@H]1O has an Activity [1] of 1.765 log10CFU/ml, an Activity [2] of 1.811 log10CFU/ml and an Activity [3] of 1.858 log10CFU/ml. The Activity [4] was 2.043 log10CFU/ml and the “growth inhibition (GI)” value [11] was 21%.

COc1cc(/C=C/c2ccc(O[C@@H]3O[C@H](COC(=O)CC(=O)O)[C@@H](O)[C@H](O)[C@H]3O)cc2)oc(=O)c1 was tested, and the Activity [6] was “inactive”.

With COc1cc2c(c(O[C@@H]3O[C@H](CO)[C@@H](O)[C@H](O)[C@H]3O)c1)C(=O)OC2 the Activity [6] was “inactive”.

In the case of O=C1OCc2cc(O)cc(O[C@@H]3O[C@H](CO)[C@@H](O)[C@H](O)[C@H]3O)c21, the Activity [6] is reported as “inactive”.

Reference: ChEMBL document CHEMBL2439968, “Spectroscopic identification and anti-biofilm properties of polar metabolites from the medicinal plant Helichrysum italicum against Pseudomonas aeruginosa” (2013)
